These results are taken from ChEMBL document CHEMBL1149713, “1,2,4-benzothiadiazine linked pyrrolo[2,1-c][1,4]benzodiazepine conjugates: synthesis, DNA-binding affinity and cytotoxicity” (Bioorg Med Chem Lett, 2007).

For one experiment, the system named is ZR-75-1. In words: Cytotoxicity against human Zr75-1 cells. The format is functional, cell-based. The procedure, abridged:
(§1)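 Sulforhodamine B (SRB) assay in human cancer cell lines: lung (A549, Hop62), breast (Zr-75-1), oral (DWD, KB, Gurav), prostate (PC3). IC50 in µM, mean of three determinations. Adriamycin as reference. Where IC50 was not reached within the concentrations tested, no value is given.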

The test system of another experiment is KB. In words: Cytotoxicity against human KB cells. Format: functional, cell-based. The method in brief: as §1
Experiment [1] in a line: Cytotoxicity against human DWD cells. The format is functional, cell-based. The method in brief: as §1
Another experiment has as its system PC-3. In words: Cytotoxicity against human PC3 cells. The format is functional, cell-based. The method in brief: as §1
A further experiment concerns A549. In words: Cytotoxicity against human A549 cells. Format: functional, cell-based. The method in brief:
as §1

In experiment [2] the test system is DNA. In words: Binding affinity to calf thymus DNA at 20 uM after 36 hrs by thermal denaturation assay. The note with it: Bos taurus. The format is nucleic-acid assay.
For experiment [3], the system named is DNA. In words: Binding affinity to calf thymus DNA at 20 uM after 18 hrs by thermal denaturation assay. Format: nucleic-acid assay. Particulars: Bos taurus.
The nature of experiment [4]: Cytotoxicity against human Gurav cells. The format is functional, cell-based. The procedure, abridged:
as §1

Another experiment relates to HOP-62. In words: Cytotoxicity against human Hop62 cells. Format: functional, cell-based. The procedure, abridged: as §1

Turning to `COc1cccc2c1C(=O)c1c(O)c3c(c(O)c1C2=O)C[C@@](O)(C(=O)CO)C[C@@H]3O[C@H]1C[C@H](N)[C@H](O)[C@H](C)O1` [DOXORUBICIN], the IC50 in the experiment with ZR-75-1 came to 2.32 µM; in the experiment on KB, 0.17 µM; in experiment [1] it was 24.9 µM; with PC-3 it was 2.26 µM.

As for `COc1cc2c(cc1OCCCCCN1CCN(C3=NS(=O)(=O)c4ccccc4N3C(C)C)CC1)N=C[C@@H]1CCCN1C2=O`, the 50% inhibitory concentration (IC50) in the experiment with A549 was found to be 30.3 µM; in the experiment on ZR-75-1 it was 0.12 µM; in experiment [4] it was 26.5 µM; in the experiment on KB it was 2.43 µM; in experiment [1], 27.7 µM; in the experiment with HOP-62, 27.9 µM. This compound also displayed a 50% inhibitory concentration (IC50) with PC-3 of 27.8 µM. For the same compound, the ΔTm is 6.7 °C with DNA [2] and 6.4 °C in the experiment with DNA [3].

Consider `COc1cc2c(cc1OCCCCCN1CCN(C3=NS(=O)(=O)c4ccccc4N3c3ccccc3)CC1)N=C[C@@H]1CCCN1C2=O`, for which the half-maximal inhibitory concentration (IC50) in the experiment on A549 was 30.2 µM; in [4], 356 µM; with KB, 2.3 µM; in the experiment on PC-3, 2.35 µM. For the same compound, the ΔTm was 4.6 °C with DNA [2] and 4.4 °C in the experiment on DNA [3].

Take `COc1cc2c(cc1OCCCCN1CCN(C3=NS(=O)(=O)c4ccccc4N3c3ccccc3)CC1)N=C[C@@H]1CCCN1C2=O`: the IC50 in the experiment on ZR-75-1 came out at 0.15 µM; with KB, 29.4 µM; in the experiment on HOP-62, 369 µM; in the experiment on PC-3, 357 µM. Further, the thermal shift (ΔTm) in the experiment on DNA [2] and in the experiment with DNA [3] was 4.1 °C in each case.

Take `COc1cc2c(cc1O)N=C[C@@H]1CCCN1C2=O`: the ΔTm in the experiment on DNA [2] and in the experiment on DNA [3] was 0.7 °C each time.

On to `COc1cc2c(cc1OCCCCN1CCN(C3=NS(=O)(=O)c4ccccc4N3C(C)C)CC1)N=C[C@@H]1CCCN1C2=O`, for which the results for the IC50 in the experiment with ZR-75-1, in the experiment on KB and in the experiment with HOP-62 were 2.24 µM, 26.1 µM and 343 µM, respectively. For the same compound, the ΔTm with DNA [2] came to 4.3 °C; with DNA [3], 4.2 °C.
